In data set [1] the test system is HSC-2. Description: Selectivity index, ratio of CC50 for human normal cells to CC50 for human HSC2 cells. In kind it is functional. The method in brief:
(§1)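 Ratio of the mean CC50 over three normal human lines (HGF gingival fibroblasts, HPC pulp cells, HPLF periodontal ligament fibroblasts) to the CC50 for the given tumor line. Each CC50 is the mean of two independent determinations.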

Data set [2] relates to HSC-4. Description: Selectivity index, ratio of CC50 for human normal cells to CC50 for human HSC4 cells. Type of data set: functional. An outline of the steps:
as §1

Data set [3] can be described thus: Cytotoxicity against human HPLF cells. Type of data set: cell-based.
Data set [4] concerns HSC-4. Description: Cytotoxicity against human HSC4 cells. Type of data set: functional. An outline of the steps:
(§2)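 Each value is the mean of two independent determinations.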

Data set [5] relates to HL-60. Description: Cytotoxicity against human HL60 cells. In kind it is functional. An outline of the steps: as §2
Data set [6] has as its system HSC-2. Put plainly: Cytotoxicity against human HSC2 cells. In kind it is functional. The method in brief: as §2
For data set [7], the system named is HL-60. Put plainly: Selectivity index, ratio of CC50 for human normal cells to CC50 for human HL60 cells. Type of data set: functional. The method in brief:
as §1

A short description of data set [8]: Cytotoxicity against human HGF cells. In kind it is cell-based.
Data set [9] is described as follows: Cytotoxicity against human HPC cells. In kind it is cell-based.

The record followed here is ChEMBL document CHEMBL1156843, “3,5-Bis(benzylidene)-1-[4-2-(morpholin-4-yl)ethoxyphenylcarbonyl]-4-piperidone hydrochloride: a lead tumor-specific cytotoxin which induces apoptosis and autophagy” (Bioorg Med Chem Lett, 2010).

As for `Cl.O=C1/C(=C/c2ccccc2)CN(C(=O)c2ccc(OCCN3CCCCC3)cc2)C/C1=C\c1ccccc1`, the results for the “Selectivity Index” value in [1], in [2] and in data set [7] were 2.7, 3.2 and 5.7, respectively. Besides, the CC50 (commonly the concentration at which the toxic effect on the cells reaches its halfway point) stood at 7.4 µM in [3]; 2.5 µM in [4]; 1.4 µM in data set [5]; 3 µM in [6]; 4.6 µM in [8]; 12 µM in data set [9].
`CN(C)CCOc1ccc(C(=O)N2C/C(=C\c3ccc([N+](=O)[O-])cc3)C(=O)/C(=C/c3ccc([N+](=O)[O-])cc3)C2)cc1.Cl`: the “Selectivity Index” value in data set [1] is recorded as 6.5; in data set [2], 8.5; in data set [7], 19. Further, the CC50 was 5.9 µM in [3]; 0.71 µM in [4]; 0.31 µM in data set [5]; 0.93 µM in data set [6]; 7 µM in data set [8]; 5.2 µM in data set [9].
On to `Cc1ccc(/C=C2\CN(C(=O)c3ccc(OCCN4CCCCC4)cc3)C/C(=C\c3ccc(C)cc3)C2=O)cc1.Cl`, for which the figures for the “Selectivity Index” value in data set [1], in data set [2] and in data set [7] were 3, 2.2 and 3.8, respectively. The CC50 was 5.5 µM in data set [3]; 4.1 µM in data set [4]; 2.3 µM in data set [5]; 2.9 µM in data set [6]; 6 µM in data set [8]; 15 µM in data set [9].
Consider `Cl.O=C1/C(=C/c2ccc(Cl)cc2)CN(C(=O)c2ccc(OCCN3CCOCC3)cc2)C/C1=C\c1ccc(Cl)cc1`, for which the “Selectivity Index” value in [1] is over 5.5; in data set [2] it was over 22; in [7], over 11. The CC50 in data set [3] was 360 µM; in [4], 18 µM; in data set [5], 36 µM; in [6], 71 µM; in data set [8] it was 400 µM; in data set [9] it was over 400 µM.
As for `N[C@@H](Cc1ccc(N(CCCl)CCCl)cc1)C(=O)O`, the “Selectivity Index” value is over 5.7 in data set [1], over 2.5 in data set [2] and over 33 in data set [7]. The CC50 in data set [3], in data set [8] and in data set [9] was over 200 µM each time.
For `CCN(CC)CCOc1ccc(C(=O)N2C/C(=C\c3ccc(C)cc3)C(=O)/C(=C/c3ccc(C)cc3)C2)cc1.Cl`, the entries for the “Selectivity Index” value in data set [1], in data set [2] and in data set [7] were 2.6, 2.5 and 7.3, respectively. Moreover, the CC50 in data set [3] stood at 4.6 µM; in [8], 3.6 µM; in data set [9], 9.3 µM.
For the molecule `Cc1ccc(/C=C2\CN(C(=O)c3ccc(OCCN(C)C)cc3)C/C(=C\c3ccc(C)cc3)C2=O)cc1.Cl`, the entries for the “Selectivity Index” value in data set [1], in data set [2] and in [7] were 4.4, 3 and 7.3, respectively. The CC50 was determined as 3.4 µM in data set [3]; 2.1 µM in [4]; 0.85 µM in [5]; 1.4 µM in data set [6]; 7.9 µM in data set [8]; 7.2 µM in data set [9].
Consider `CN(C)CCOc1ccc(C(=O)N2C/C(=C\c3ccccc3)C(=O)/C(=C/c3ccccc3)C2)cc1.Cl`, for which the “Selectivity Index” value in [1] is on record as 2.2; in data set [2] it was 4.1; in [7], 8.5. Also, the CC50 turned out to be 8.9 µM in [3]; 2.1 µM in [4]; 1 µM in data set [5]; 3.8 µM in data set [6]; 3.6 µM in [8]; 13 µM in data set [9].
For the molecule `CCN(CC)CCOc1ccc(C(=O)N2C/C(=C\c3ccc(Cl)cc3)C(=O)/C(=C/c3ccc(Cl)cc3)C2)cc1.Cl`, the “Selectivity Index” value in [1] is over 2.1; in data set [2] it was over 10; in [7], over 7.5. Besides, the figures for the CC50 in data set [3], in [8] and in [9] were over 400 µM, 230 µM and over 400 µM, respectively.
Turning to `CC[N+](C)(CC)CCOc1ccc(C(=O)N2C/C(=C\c3ccc(Cl)cc3)C(=O)/C(=C/c3ccc(Cl)cc3)C2)cc1.[I-]`, the “Selectivity Index” value in data set [1] is reported as 0.7; in data set [2] it was over 1.2; in data set [7] it was over 4.2. For the same molecule, the CC50 in data set [3] was 9.4 µM; in data set [4] it was 220 µM; in data set [5], 64 µM; in data set [6], over 400 µM; in [8], over 400 µM; in data set [9], over 400 µM.
With `CCN(CC)CCOc1ccc(C(=O)N2C/C(=C\c3ccccc3)C(=O)/C(=C/c3ccccc3)C2)cc1.Cl`, the “Selectivity Index” value in data set [1] amounted to 2.4; in data set [2], 3.7; in [7], 12. The CC50 in data set [3] was 6 µM; in data set [4], 2 µM; in data set [5], 0.61 µM; in [6], 3.1 µM; in data set [8] it was 4.2 µM; in data set [9], 12 µM.
Regarding `CC[N+](C)(CC)CCOc1ccc(C(=O)N2C/C(=C\c3ccc([N+](=O)[O-])cc3)C(=O)/C(=C/c3ccc([N+](=O)[O-])cc3)C2)cc1.[I-]`, the “Selectivity Index” value in [1] was determined as 1.2; in data set [2] it was 1.3; in data set [7], 2.7. In addition, the CC50 is 13 µM in data set [3]; 61 µM in data set [4]; 29 µM in [5]; 67 µM in data set [6]; 93 µM in data set [8]; 130 µM in data set [9].
On to `Cc1ccc(/C=C2\CN(C(=O)c3ccc(OCCN4CCOCC4)cc3)C/C(=C\c3ccc(C)cc3)C2=O)cc1.Cl`, for which the “Selectivity Index” value turned out to be 15 in data set [1], 12 in [2] and 20 in [7]. Further, the CC50 in data set [3] is 12 µM; in data set [4] it was 2 µM; in data set [5], 1.2 µM; in data set [6], 1.6 µM; in [8] it was 10 µM; in data set [9] it was 49 µM.
Regarding `CC[N+](C)(CC)CCOc1ccc(C(=O)N2C/C(=C\c3ccc(C)cc3)C(=O)/C(=C/c3ccc(C)cc3)C2)cc1.[I-]`, the “Selectivity Index” value was 1.4 in [1], 1.4 in data set [2] and 1.5 in data set [7]. Besides, the CC50 was found to be 8.3 µM in data set [3]; 17 µM in data set [4]; 16 µM in data set [5]; 17 µM in [6]; 34 µM in data set [8]; 29 µM in data set [9].
`CC[N+](C)(CC)CCOc1ccc(C(=O)N2C/C(=C\c3ccccc3)C(=O)/C(=C/c3ccccc3)C2)cc1.[I-]`: the “Selectivity Index” value in data set [1] was found to be 1.1; in data set [2], 1.7; in data set [7], 1.7. The CC50 was 79 µM in data set [3]; 82 µM in [4]; 82 µM in [5]; 130 µM in [6]; 160 µM in data set [8]; 170 µM in data set [9].
Regarding `Cl.O=C1/C(=C/c2ccc(Cl)cc2)CN(C(=O)c2ccc(OCCN3CCCCC3)cc2)C/C1=C\c1ccc(Cl)cc1`, the “Selectivity Index” value was over 3.5 in data set [1], over 7.9 in data set [2] and over 6 in data set [7]. Moreover, the CC50 in [3] was 340 µM; in data set [8], over 400 µM; in [9] it was over 400 µM.
`CN(C)CCOc1ccc(C(=O)N2C/C(=C\c3ccc(Cl)cc3)C(=O)/C(=C/c3ccc(Cl)cc3)C2)cc1.Cl`: the “Selectivity Index” value in data set [1] is 5.6; in data set [2], 7.1; in data set [7] it was 7.5. In addition, the CC50 was 4.3 µM in [3]; 1.8 µM in data set [4]; 1.7 µM in [5]; 2.3 µM in [6]; 23 µM in data set [8]; 11 µM in [9].
Turning to `Cl.O=C1/C(=C/c2ccc([N+](=O)[O-])cc2)CN(C(=O)c2ccc(OCCN3CCOCC3)cc2)C/C1=C\c1ccc([N+](=O)[O-])cc1`, the figures for the “Selectivity Index” value in data set [1], in data set [2] and in data set [7] were 13, 13 and 28, respectively. Also, the CC50 was found to be 9.3 µM in data set [3]; 0.74 µM in [4]; 0.35 µM in data set [5]; 0.76 µM in data set [6]; 12 µM in [8]; 8.2 µM in data set [9].
For `Cl.O=C1/C(=C/c2ccc([N+](=O)[O-])cc2)CN(C(=O)c2ccc(OCCN3CCCCC3)cc2)C/C1=C\c1ccc([N+](=O)[O-])cc1`, the entries for the “Selectivity Index” value in data set [1], in data set [2] and in [7] were 6.5, 6.2 and 19, respectively. The CC50 in [3] amounted to 4.9 µM; in data set [4], 0.9 µM; in [5], 0.29 µM; in data set [6], 0.86 µM; in [8], 8 µM; in data set [9] it was 3.9 µM.
Turning to `CCN(CC)CCOc1ccc(C(=O)N2C/C(=C\c3ccc([N+](=O)[O-])cc3)C(=O)/C(=C/c3ccc([N+](=O)[O-])cc3)C2)cc1.Cl`, the “Selectivity Index” value in [1] came to 5.2; in data set [2], 4.6; in data set [7], 20. Besides, the CC50 in data set [3] came out at 5.9 µM; in data set [8] it was 5 µM; in [9] it was 4.5 µM.
